Reference: ChEMBL document CHEMBL2417416, “Total synthesis and full histone deacetylase inhibitory profiling of Azumamides A-E as well as β²- epi-Azumamide E and β³-epi-Azumamide E” (J Med Chem, 2013)

Legend:
[1] = molecular target: T1, Histone deacetylase 8 (Homo sapiens) (UniProt Q9BY41); experiment: Inhibition of recombinant human HDAC8 enzyme using Ac-LeuGlyLys (tfa)-AMC as substrate at 50 uM after 15 to 30 mins
T1 sequence (whole entry): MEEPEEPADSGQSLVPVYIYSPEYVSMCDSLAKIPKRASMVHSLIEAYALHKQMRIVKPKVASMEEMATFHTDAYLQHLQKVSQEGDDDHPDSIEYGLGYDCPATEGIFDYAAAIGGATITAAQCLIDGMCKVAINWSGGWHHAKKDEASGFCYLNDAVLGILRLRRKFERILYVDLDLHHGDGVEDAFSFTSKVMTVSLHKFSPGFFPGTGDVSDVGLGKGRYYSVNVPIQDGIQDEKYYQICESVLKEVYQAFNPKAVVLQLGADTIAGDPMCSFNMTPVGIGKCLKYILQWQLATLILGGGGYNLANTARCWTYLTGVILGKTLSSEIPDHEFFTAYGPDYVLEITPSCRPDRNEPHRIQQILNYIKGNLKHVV
Outline: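 HDAC8 (5 ng/well) was incubated 30 min at 37 °C with 50 μM compound and 400 μM trifluoroacetylated substrate Ac-Leu-Gly-Lys(Tfa)-AMC in Tris-HCl pH 8.0 buffer with NaCl, KCl, MgCl2 and BSA. Trypsin (0.4 mg/mL) development ran 15–30 min at room temperature, with a 360/460 nm read-out. There were at least two separate duplicate assays.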

[2] = molecular target: T2, Histone deacetylase 11 (Homo sapiens) (UniProt Q96DB2); experiment: Inhibition of recombinant human HDAC11 enzyme using Ac-LeuGlyLys(Ac)-AMC as substrate at 50 uM after 15 to 30 mins
T2 sequence (whole entry): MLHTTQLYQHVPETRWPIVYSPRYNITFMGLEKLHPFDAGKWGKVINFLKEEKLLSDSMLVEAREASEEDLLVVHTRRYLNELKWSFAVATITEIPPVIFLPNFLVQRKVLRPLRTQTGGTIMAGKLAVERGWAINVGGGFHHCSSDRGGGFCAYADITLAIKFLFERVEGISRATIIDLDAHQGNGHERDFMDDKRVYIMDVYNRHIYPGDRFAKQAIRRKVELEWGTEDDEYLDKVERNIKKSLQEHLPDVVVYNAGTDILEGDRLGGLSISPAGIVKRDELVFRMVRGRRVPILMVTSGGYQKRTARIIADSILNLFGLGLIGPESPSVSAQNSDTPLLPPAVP
Outline: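 HDAC11 (500 ng/well) was tested at a single 50 μM peptide concentration with 80 μM Ac-Leu-Gly-Lys(Ac)-AMC in Tris-HCl pH 8.0 buffer containing BSA, for 30 min at 37 °C. Trypsin development (0.4 mg/mL, 15–30 min, room temperature) released AMC, read at ex 360/em 460 nm. […] There were at least two assays in duplicate.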

[3] = molecular target: T3, Protein deacetylase HDAC6 (Homo sapiens) (UniProt Q9UBN7); experiment: Inhibition of recombinant human HDAC6 enzyme using flurogenic Ac-LeuGlyLys (Ac)-AMC as substrate at 50 uM after 15 to 30 mins
T3 sequence (whole entry): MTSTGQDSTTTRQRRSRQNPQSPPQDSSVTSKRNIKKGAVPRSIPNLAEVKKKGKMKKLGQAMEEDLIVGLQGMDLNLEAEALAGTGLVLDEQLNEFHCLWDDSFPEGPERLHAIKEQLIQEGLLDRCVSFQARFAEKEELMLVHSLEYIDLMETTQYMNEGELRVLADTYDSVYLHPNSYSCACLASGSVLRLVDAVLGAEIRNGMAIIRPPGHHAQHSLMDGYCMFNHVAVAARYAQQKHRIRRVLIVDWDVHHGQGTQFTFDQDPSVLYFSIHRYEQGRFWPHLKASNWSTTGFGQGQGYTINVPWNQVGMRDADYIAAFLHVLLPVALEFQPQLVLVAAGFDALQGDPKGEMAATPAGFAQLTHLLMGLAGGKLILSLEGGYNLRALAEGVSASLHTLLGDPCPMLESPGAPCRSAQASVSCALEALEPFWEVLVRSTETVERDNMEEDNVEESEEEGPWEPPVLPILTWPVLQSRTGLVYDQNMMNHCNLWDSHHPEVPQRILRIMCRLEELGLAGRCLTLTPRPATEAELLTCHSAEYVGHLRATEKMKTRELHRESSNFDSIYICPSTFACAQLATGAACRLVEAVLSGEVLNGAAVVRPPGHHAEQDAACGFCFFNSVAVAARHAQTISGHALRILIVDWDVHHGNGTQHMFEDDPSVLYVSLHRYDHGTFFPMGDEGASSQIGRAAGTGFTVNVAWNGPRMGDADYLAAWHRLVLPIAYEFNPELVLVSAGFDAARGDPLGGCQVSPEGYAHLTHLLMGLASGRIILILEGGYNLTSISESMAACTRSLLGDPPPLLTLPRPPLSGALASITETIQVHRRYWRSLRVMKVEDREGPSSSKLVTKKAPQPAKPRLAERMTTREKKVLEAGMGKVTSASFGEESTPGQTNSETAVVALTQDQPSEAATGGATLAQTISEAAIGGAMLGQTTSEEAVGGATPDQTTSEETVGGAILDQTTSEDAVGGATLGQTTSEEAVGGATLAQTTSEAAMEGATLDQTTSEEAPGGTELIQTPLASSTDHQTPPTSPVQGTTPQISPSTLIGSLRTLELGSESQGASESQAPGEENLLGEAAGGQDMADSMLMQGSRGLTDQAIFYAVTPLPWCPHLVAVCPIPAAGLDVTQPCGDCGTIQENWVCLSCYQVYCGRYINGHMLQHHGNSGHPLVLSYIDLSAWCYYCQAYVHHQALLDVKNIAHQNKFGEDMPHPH
Outline: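 The single-point screen used HDAC6 at 60 ng/well, 50 μM compound and 80 μM Ac-Leu-Gly-Lys(Ac)-AMC in pH 8.0 Tris buffer with 0.5 mg/mL BSA, incubated 30 min at 37 °C. Trypsin (0.4 mg/mL) was added for 15–30 min at room temperature, and fluorescence was read at 360/460 nm. Each result came from two or more assays run in duplicate.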

[4] = molecular target: Histone deacetylase 3/NCoR1 (Homo sapiens) (UniProt O15379+O75376); conditions: 50 uM
[5] = molecular target: T4, Polyamine deacetylase HDAC10 (Homo sapiens) (UniProt Q969S8); experiment: Inhibition of recombinant human HDAC10 enzyme using tetrapeptide Ac-ArgThr-Lys(Ac)Lys(Ac)-AMC as substrate at 50 uM after 15 to 30 mins
T4 sequence (whole entry): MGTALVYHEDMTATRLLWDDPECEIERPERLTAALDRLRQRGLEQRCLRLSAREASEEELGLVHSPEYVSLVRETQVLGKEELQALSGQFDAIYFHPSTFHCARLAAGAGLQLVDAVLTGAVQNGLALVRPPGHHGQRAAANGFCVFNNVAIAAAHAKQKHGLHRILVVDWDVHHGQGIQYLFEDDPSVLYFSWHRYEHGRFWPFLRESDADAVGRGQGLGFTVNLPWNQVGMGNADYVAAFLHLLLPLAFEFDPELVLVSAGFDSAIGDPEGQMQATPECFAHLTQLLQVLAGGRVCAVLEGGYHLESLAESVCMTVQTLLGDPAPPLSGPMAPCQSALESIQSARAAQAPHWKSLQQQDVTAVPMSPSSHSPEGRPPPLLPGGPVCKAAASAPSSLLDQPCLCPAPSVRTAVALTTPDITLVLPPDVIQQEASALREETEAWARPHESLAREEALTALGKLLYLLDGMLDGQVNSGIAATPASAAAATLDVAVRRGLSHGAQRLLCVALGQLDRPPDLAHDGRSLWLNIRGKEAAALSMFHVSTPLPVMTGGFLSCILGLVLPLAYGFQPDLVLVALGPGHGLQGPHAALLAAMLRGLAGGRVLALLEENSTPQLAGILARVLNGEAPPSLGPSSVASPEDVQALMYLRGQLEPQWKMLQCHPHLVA
Outline: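 Recombinant human HDAC10 (500 ng/well) was screened at 50 μM compound, with 100 μM of the Lys(Ac)-Lys(Ac)-AMC tetrapeptide substrate, in Tris-HCl pH 8.0 buffer with NaCl, KCl, MgCl2 and 0.5 mg/mL BSA. Plates were incubated 30 min at 37 °C, then developed with trypsin (0.4 mg/mL) for 15–30 min at room temperature and read at ex 360/em 460 nm. There were at least two assays in duplicate.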

Histone deacetylase 11 = molecular target: T5, Histone deacetylase 11 (Homo sapiens, UniProt Q96DB2); experiment: Inhibition of recombinant human HDAC11 enzyme using Ac-LeuGlyLys(Ac)-AMC as substrate after 15 to 30 mins
T5 sequence (Q96DB2 whole entry): T2 sequence (whole entry)

Histone deacetylase 1 = Histone deacetylase 1 (Homo sapiens, UniProt Q13547); experiment: Inhibition of recombinant human HDAC1 enzyme using flurogenic Ac-LeuGlyLys (Ac)-AMC as substrate after 15 to 30 mins
Chain of Histone deacetylase 1 (Q13547 whole entry): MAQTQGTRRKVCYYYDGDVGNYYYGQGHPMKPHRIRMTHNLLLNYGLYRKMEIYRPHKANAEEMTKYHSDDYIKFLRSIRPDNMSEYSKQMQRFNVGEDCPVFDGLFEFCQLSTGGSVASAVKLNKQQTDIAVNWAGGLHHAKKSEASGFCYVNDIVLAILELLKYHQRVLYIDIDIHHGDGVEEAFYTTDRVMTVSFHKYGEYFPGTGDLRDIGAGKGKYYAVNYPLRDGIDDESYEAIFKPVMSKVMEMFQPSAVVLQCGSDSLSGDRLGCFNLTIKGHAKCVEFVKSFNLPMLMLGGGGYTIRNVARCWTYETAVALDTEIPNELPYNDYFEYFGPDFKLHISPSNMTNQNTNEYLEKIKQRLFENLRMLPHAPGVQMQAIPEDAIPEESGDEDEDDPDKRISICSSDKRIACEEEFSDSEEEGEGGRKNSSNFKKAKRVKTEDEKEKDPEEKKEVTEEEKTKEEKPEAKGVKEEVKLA

Histone deacetylase 2 = Histone deacetylase 2 (Homo sapiens, UniProt Q92769); experiment: Inhibition of recombinant human HDAC2 enzyme using flurogenic Ac-LeuGlyLys (Ac)-AMC as substrate after 15 to 30 mins
Chain of Histone deacetylase 2 (Q92769 whole entry): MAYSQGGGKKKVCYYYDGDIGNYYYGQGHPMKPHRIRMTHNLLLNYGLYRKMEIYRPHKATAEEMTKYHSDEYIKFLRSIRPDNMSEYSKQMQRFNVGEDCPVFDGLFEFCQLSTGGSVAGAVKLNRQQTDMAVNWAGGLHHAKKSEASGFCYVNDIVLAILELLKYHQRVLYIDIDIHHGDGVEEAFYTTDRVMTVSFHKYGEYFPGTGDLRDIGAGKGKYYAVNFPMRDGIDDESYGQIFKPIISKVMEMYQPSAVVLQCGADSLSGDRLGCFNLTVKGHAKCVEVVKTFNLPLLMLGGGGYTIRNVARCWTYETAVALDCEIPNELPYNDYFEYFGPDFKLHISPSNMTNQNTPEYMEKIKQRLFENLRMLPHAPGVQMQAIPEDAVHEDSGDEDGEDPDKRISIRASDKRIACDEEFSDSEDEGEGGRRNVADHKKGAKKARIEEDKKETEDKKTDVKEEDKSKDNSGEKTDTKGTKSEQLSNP

[6] = molecular target: Histone deacetylase 3/NCoR1 (Homo sapiens, UniProt O15379); experiment: Inhibition of GST-tagged recombinant human HDAC3/NcoR1 enzyme using flurogenic Ac-LeuGlyLys (Ac)-AMC as substrate after 15 to 30 mins; assay type: protein-complex assay
Chain of Histone deacetylase 3/NCoR1 (O15379 whole entry): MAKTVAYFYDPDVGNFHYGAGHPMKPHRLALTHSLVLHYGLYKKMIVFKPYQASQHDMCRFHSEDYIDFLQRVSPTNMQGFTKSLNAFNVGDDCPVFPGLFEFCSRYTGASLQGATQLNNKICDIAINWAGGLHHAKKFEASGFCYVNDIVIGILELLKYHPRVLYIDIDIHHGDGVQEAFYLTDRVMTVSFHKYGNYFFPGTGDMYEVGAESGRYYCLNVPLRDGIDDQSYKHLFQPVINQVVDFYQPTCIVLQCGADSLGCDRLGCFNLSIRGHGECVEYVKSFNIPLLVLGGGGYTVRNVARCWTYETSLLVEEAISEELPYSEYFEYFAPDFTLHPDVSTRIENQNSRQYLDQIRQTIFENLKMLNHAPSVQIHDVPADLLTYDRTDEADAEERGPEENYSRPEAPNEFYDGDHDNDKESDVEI
Chain of Histone deacetylase 3/NCoR1 (O75376 whole entry, further chain): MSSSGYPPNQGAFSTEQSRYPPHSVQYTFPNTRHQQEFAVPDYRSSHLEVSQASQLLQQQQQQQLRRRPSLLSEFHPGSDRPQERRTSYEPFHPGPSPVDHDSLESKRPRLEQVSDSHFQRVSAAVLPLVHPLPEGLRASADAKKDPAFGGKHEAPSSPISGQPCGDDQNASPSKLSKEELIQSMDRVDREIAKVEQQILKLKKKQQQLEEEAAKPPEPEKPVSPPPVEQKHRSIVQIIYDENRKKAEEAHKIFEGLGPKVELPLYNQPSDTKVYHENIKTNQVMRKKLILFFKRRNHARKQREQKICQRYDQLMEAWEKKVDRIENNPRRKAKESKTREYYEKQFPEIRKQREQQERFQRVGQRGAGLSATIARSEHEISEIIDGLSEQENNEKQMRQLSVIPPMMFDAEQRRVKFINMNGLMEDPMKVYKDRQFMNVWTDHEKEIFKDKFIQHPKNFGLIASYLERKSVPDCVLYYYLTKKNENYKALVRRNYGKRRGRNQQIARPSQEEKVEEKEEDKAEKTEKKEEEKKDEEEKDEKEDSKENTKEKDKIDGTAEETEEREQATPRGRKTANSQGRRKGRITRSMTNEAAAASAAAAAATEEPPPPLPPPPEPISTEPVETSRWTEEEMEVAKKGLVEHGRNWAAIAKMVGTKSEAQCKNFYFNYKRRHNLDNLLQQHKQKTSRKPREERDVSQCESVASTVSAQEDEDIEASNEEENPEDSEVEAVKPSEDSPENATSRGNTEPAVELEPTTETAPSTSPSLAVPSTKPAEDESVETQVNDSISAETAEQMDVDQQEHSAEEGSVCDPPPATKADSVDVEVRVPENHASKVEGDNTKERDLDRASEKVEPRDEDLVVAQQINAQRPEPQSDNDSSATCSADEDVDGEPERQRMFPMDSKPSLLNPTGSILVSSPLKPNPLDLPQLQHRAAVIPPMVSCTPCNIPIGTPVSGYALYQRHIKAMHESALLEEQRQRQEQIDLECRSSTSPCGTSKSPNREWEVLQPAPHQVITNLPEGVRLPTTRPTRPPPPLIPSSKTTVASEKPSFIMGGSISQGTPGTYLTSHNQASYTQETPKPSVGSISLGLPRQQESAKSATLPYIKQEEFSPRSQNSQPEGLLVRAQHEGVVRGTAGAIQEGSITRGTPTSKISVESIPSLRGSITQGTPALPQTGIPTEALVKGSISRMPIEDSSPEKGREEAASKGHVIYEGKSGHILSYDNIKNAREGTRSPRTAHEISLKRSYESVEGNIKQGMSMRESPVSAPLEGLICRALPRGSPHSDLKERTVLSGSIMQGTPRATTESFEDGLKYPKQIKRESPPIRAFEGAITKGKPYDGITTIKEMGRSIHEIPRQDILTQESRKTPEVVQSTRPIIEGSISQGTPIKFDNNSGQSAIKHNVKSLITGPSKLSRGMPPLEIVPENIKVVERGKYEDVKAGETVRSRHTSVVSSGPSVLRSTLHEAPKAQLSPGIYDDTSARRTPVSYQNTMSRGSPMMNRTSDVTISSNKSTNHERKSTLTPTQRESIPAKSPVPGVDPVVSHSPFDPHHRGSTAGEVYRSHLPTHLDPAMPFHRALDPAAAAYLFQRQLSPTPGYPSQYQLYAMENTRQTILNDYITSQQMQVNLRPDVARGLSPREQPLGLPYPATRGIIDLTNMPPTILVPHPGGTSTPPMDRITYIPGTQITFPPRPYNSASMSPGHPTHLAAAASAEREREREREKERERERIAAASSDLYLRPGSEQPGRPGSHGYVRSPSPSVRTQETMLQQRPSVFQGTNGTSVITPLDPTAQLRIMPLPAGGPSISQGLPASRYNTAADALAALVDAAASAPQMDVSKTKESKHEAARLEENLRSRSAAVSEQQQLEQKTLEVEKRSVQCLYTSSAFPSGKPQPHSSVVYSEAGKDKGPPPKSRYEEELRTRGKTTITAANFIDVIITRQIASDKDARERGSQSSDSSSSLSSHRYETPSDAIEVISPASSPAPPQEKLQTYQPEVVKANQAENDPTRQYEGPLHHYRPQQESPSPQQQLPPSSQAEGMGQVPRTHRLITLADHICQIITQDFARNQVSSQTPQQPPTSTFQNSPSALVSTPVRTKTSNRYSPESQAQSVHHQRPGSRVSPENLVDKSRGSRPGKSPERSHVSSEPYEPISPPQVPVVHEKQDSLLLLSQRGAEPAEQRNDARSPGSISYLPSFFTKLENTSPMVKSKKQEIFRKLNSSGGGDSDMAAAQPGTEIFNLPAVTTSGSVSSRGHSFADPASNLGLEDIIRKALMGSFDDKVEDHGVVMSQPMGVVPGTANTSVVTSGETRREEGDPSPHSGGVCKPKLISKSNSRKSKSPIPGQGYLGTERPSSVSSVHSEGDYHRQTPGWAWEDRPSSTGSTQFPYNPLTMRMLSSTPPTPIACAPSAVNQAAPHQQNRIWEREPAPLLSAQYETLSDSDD

Histone deacetylase 8 = molecular target: T6, Histone deacetylase 8 (Homo sapiens, UniProt Q9BY41); experiment: Inhibition of recombinant human HDAC8 enzyme using Ac-LeuGlyLys (tfa)-AMC as substrate after 15 to 30 mins
T6 sequence (Q9BY41 whole entry): T1 sequence (whole entry)

[7] = molecular target: T7, Protein deacetylase HDAC6 (Homo sapiens, UniProt Q9UBN7); experiment: Inhibition of recombinant human HDAC6 enzyme using flurogenic Ac-LeuGlyLys (Ac)-AMC as substrate after 15 to 30 mins
T7 sequence (Q9UBN7 whole entry): T3 sequence (whole entry)

[8] = molecular target: T8, Polyamine deacetylase HDAC10 (Homo sapiens, UniProt Q969S8); experiment: Inhibition of recombinant human HDAC10 enzyme using tetrapeptide Ac-ArgThr-Lys(Ac)Lys(Ac)-AMC as substrate after 15 to 30 mins
T8 sequence (Q969S8 whole entry): T4 sequence (whole entry)

inhibition [1] [%]	inhibition [2] [%]	inhibition [3] [%]	inhibition [4] [%]	inhibition [5] [%]	Ki (Histone deacetylase 11) [µM]	Ki (Histone deacetylase 1) [nM]	Ki (Histone deacetylase 2) [µM]	Ki [6] [µM]	Ki (Histone deacetylase 8) [µM]	Ki [7] [µM]	Ki [8] [µM]	SMILES
< 50		< 50		< 50	> 5	> 5000	> 5	3.7				C[C@@H]1C(=O)N[C@H](C)C(=O)N[C@H](C)C(=O)N[C@H](Cc2ccccc2)C(=O)N[C@@H]1C/C=C\CCC(N)=O [AZUMAMIDE D]
					0.06			0.025	4.4	> 5	0.02	CC(C)[C@H]1NC(=O)[C@@H](C)[C@@H](C/C=C\CCC(=O)O)NC(=O)[C@@H](Cc2ccccc2)NC(=O)[C@@H](C)NC1=O [AZUMAMIDE E]
						0.002						C/C=C1\NC(=O)[C@H]2CSSCC/C=C/[C@H](CC(=O)N[C@H](C(C)C)C(=O)N2)OC(=O)[C@H](C(C)C)NC1=O [ROMIDEPSIN]

The remaining lines, values behind:

SMILES	inhibition [1] [%]	inhibition [2] [%]	inhibition [3] [%]	inhibition [4] [%]	inhibition [5] [%]	Ki (Histone deacetylase 11) [µM]	Ki (Histone deacetylase 1) [nM]	Ki (Histone deacetylase 2) [µM]	Ki [6] [µM]	Ki (Histone deacetylase 8) [µM]	Ki [7] [µM]	Ki [8] [µM]
CC(C)[C@H]1NC(=O)[C@@H](C)[C@H](C/C=C\CCC(=O)O)NC(=O)[C@@H](Cc2ccccc2)NC(=O)[C@@H](C)NC1=O	< 50	< 50	< 50	< 50	< 50							
CC(C)[C@H]1NC(=O)[C@H](C)[C@@H](C/C=C\CCC(=O)O)NC(=O)[C@@H](Cc2ccccc2)NC(=O)[C@@H](C)NC1=O	< 50	< 50	< 50	< 50	< 50							
CC(C)[C@H]1NC(=O)[C@@H](C)[C@@H](C/C=C\CCC(N)=O)NC(=O)[C@@H](Cc2ccccc2)NC(=O)[C@@H](C)NC1=O [AZUMAMIDE A]			< 50		< 50	> 5	> 5000	> 5	3.2	> 5		
CC(C)[C@H]1NC(=O)[C@@H](C)[C@@H](C/C=C\CCC(N)=O)NC(=O)[C@@H](Cc2ccc(O)cc2)NC(=O)[C@@H](C)NC1=O [AZUMAMIDE B]	< 50		< 50		< 50	> 5	5000	3	3			
CC(C)[C@H]1NC(=O)[C@@H](C)[C@@H](C/C=C\CCC(=O)O)NC(=O)[C@@H](Cc2ccc(O)cc2)NC(=O)[C@@H](C)NC1=O [AZUMAMIDE C]						0.035	32	0.04	0.014	> 5	2	0.01
